Measured values reported in ChEMBL document CHEMBL1806449, “A class of Trp-Trp-AA-OBzl: Synthesis, in vitro anti-proliferation/in vivo anti-tumor evaluation, intercalation-mechanism investigation and 3D QSAR analysis” (Eur J Med Chem, 2011).
pIC50: −log10 of the molar value. Peptide text beside a SMILES is read from it. * marks the point of attachment. OBn = c1ccc(CO*)cc1

Columns and labels:
CCRF S-180 [1] = experiment: Antiproliferative activity against mouse S180 cells after 48 hrs by MTT assay; assay type: functional, cell-based; conditions: CCRF S-180, 48 h
K562 = experiment: Antiproliferative activity against human K562 cells after 48 hrs by MTT assay; assay type: functional, cell-based; conditions: K562, 48 h
B16 = experiment: Antiproliferative activity against mouse B16 cells after 48 hrs by MTT assay; assay type: functional, cell-based; conditions: B16, 48 h
H22 = experiment: Antiproliferative activity against mouse H22 cells after 48 hrs by MTT assay; assay type: functional, cell-based; conditions: H22, 48 h
HepG2 = experiment: Antiproliferative activity against human HepG2 cells after 48 hrs by MTT assay; assay type: functional, cell-based; conditions: HepG2, 48 h
Mus musculus [2] = experiment: Toxicity in ICR mouse xenografted with mouse S180 cells assessed as increase in spleen index at 8.9 umol/kg; assay type: organism-based, CCRF S-180; conditions: in vivo
Outline: (§1)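 S180-bearing male ICR mice (10–12 weeks; 1×10^7 cells s.c. right oxter; 12 per group), daily i.p. 8.9 µmol/kg for seven days starting 24 h after implantation; NS, cytarabine and doxorubicin controls; liver, brain, kidney weights, spleen index and body-weight gain recorded.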

CCRF S-180 [3] = experiment: Antitumor activity against mouse S180 cells xenografted in ICR mouse assessed as tumor growth inhibition at 8.9 umol/kg, ip administered 1 day after tumor inoculation qd for 7 days; assay type: functional; conditions: CCRF S-180, ip, read-out: GI
Outline: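 Male ICR mice 10–12 weeks; S180 from ascites serially transplanted weekly; 1×10^7 viable cells in 0.2 ml NS implanted s.c. at right oxter; 24 h later randomized (10 per group); daily i.p. 8.9, 0.89 or 0.089 µmol/kg/day in 0.2 ml NS, 7 days; NS and cytarabine controls; sacrificed 24 h after last dose; inhibition % = [1−(Tw/Cw)]×100.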

Mus musculus [4] = experiment: Toxicity in ICR mouse xenografted with mouse S180 cells assessed as effect on liver weight at 8.9 umol/kg; assay type: organism-based, CCRF S-180; conditions: in vivo; outline: as §1
Mus musculus [5] = experiment: Toxicity in ICR mouse xenografted with mouse S180 cells assessed as effect on brain weight at 8.9 umol/kg; assay type: organism-based, CCRF S-180; conditions: in vivo; outline: as §1
Mus musculus [6] = experiment: Toxicity in ICR mouse xenografted with mouse S180 cells assessed as effect on kidney weight at 8.9 umol/kg; assay type: organism-based, CCRF S-180; conditions: in vivo; outline: as §1
Mus musculus [7] = experiment: Toxicity in ICR mouse xenografted with mouse S180 cells assessed as increase in body weight at 8.9 umol/kg; assay type: organism-based, CCRF S-180; conditions: in vivo; outline: as §1
Mus musculus [8] = experiment: Acute toxicity in ICR mouse assessed as tremors at 500 mg/kg, ip administered qd for 7 days; assay type: organism-based; parameters: dose 500 mg/kg, route intraperitoneal; conditions: in vivo, 168 h
Mus musculus [9] = experiment: Acute toxicity in ICR mouse assessed as twitch at 500 mg/kg, ip administered qd for 7 days; assay type: organism-based; parameters: dose 500 mg/kg, route intraperitoneal; conditions: in vivo, 168 h
Mus musculus [10] = experiment: Acute toxicity in ICR mouse assessed as jumping at 500 mg/kg, ip administered qd for 7 days; assay type: organism-based; parameters: dose 500 mg/kg, route intraperitoneal; conditions: in vivo, 168 h
Mus musculus [11] = experiment: Acute toxicity in ICR mouse assessed as tetanus at 500 mg/kg, ip administered qd for 7 days; assay type: organism-based; parameters: dose 500 mg/kg, route intraperitoneal; conditions: in vivo, 168 h
Mus musculus [12] = experiment: Acute toxicity in ICR mouse assessed as supination at 500 mg/kg, ip administered qd for 7 days; assay type: organism-based; parameters: dose 500 mg/kg, route intraperitoneal; conditions: in vivo, 168 h
Mus musculus [13] = experiment: Acute toxicity in ICR mouse assessed as mortality at 500 mg/kg, ip administered qd for 7 days; assay type: organism-based; parameters: dose 500 mg/kg, route intraperitoneal; conditions: in vivo, 168 h
Mus musculus [14] = experiment: Acute toxicity in ICR mouse assessed as apparent changes in any organ at 500 mg/kg, ip administered qd for 7 days; assay type: organism-based; parameters: dose 500 mg/kg, route intraperitoneal; conditions: in vivo, 168 h
[15] = Acute toxicity in ip dosed ICR mouse assessed as lethal dose; assay type: organism-based; conditions: in vivo
Outline: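 Male ICR mice, 24 weeks old, got a single i.p. injection of 500 mg/kg in 0.2 ml NS (normal saline). They were watched for 7 days for neurotoxic behaviour (tremor, twitch, jumping, tetanus, supination) and for death.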

Row | Structure (SMILES) | pIC50 (CCRF S-180 [1]) | pIC50 (K562) | pIC50 (B16) | pIC50 (H22) | pIC50 (HepG2) | Activity (Mus musculus [2]) | inhibition in vivo at 8.9 µmol/kg (CCRF S-180 [3]) [%] | Activity (Mus musculus [4]) [g] | Activity (Mus musculus [5]) [g] | Activity (Mus musculus [6]) [g] | Activity (Mus musculus [7]) [g] | Activity (Mus musculus [8]) | Activity (Mus musculus [9]) | Activity (Mus musculus [10]) | Activity (Mus musculus [11]) | Activity (Mus musculus [12]) | Activity (Mus musculus [13]) | Activity (Mus musculus [14]) | LD50 [15] [mg/kg]
1 | C[C@@H](O)[C@H](NC(=O)[C@H](Cc1c[nH]c2ccccc12)NC(=O)[C@@H](N)Cc1c[nH]c2ccccc12)C(=O)OCc1ccccc1 (H-Trp-Trp-Thr-OBn) | 4.93 | 4.92 | 4.80 | 4.85 | 4.86 | 8.21 | 61.2 | 1.81 | 0.3 | 0.15 | 9.99 | Non-toxic | Non-toxic | Non-toxic | Non-toxic | Non-toxic | Non-toxic | Non-toxic | > 500
2 | CC[C@H](C)[C@H](NC(=O)[C@H](Cc1c[nH]c2ccccc12)NC(=O)[C@@H](N)Cc1c[nH]c2ccccc12)C(=O)OCc1ccccc1 (H-Trp-Trp-Ile-OBn) | 4.72 | 4.71 | 4.59 | 4.66 | 4.65 | 8.12 | 51.5 | 1.85 | 0.28 | 0.17 | 9.8 | Non-toxic | Non-toxic | Non-toxic | Non-toxic | Non-toxic | Non-toxic | Non-toxic | > 500
3 | N[C@@H](Cc1c[nH]c2ccccc12)C(=O)N[C@@H](Cc1c[nH]c2ccccc12)C(=O)NCC(=O)OCc1ccccc1 (H-Trp-Trp-Gly-OBn) | 4.71 | 4.79 | 4.61 | 4.65 | 4.75 | 8.11 | 56.6 | 1.8 | 0.27 | 0.16 | 9.77 | Non-toxic | Non-toxic | Non-toxic | Non-toxic | Non-toxic | Non-toxic | Non-toxic | > 500
4 | N[C@@H](Cc1c[nH]c2ccccc12)C(=O)N[C@@H](Cc1c[nH]c2ccccc12)C(=O)N[C@@H](Cc1cnc[nH]1)C(=O)OCc1ccccc1 (H-Trp-Trp-His-OBn) | 4.58 | 4.60 | 4.50 | 4.57 | 4.56 | 8.34 | 30.7 | 1.78 | 0.28 | 0.16 | 10.04 | Non-toxic | Non-toxic | Non-toxic | Non-toxic | Non-toxic | Non-toxic | Non-toxic | > 500
5 | CSCC[C@H](NC(=O)[C@H](Cc1c[nH]c2ccccc12)NC(=O)[C@@H](N)Cc1c[nH]c2ccccc12)C(=O)OCc1ccccc1 (H-Trp-Trp-Met-OBn) | 4.31 | 4.38 | 4.18 | 4.31 | 4.28 | 7.69 | 16.9 | 1.74 | 0.28 | 0.16 | 8.93 | Non-toxic | Non-toxic | Non-toxic | Non-toxic | Non-toxic | Non-toxic | Non-toxic | > 500
6 | C[C@H](NC(=O)[C@H](Cc1c[nH]c2ccccc12)NC(=O)[C@@H](N)Cc1c[nH]c2ccccc12)C(=O)OCc1ccccc1 (H-Trp-Trp-Ala-OBn) | 4.73 | 4.74 | 4.64 | 4.68 | 4.70 | 7.59 | 50 | 1.77 | 0.27 | 0.16 | 9.5 | Non-toxic | Non-toxic | Non-toxic | Non-toxic | Non-toxic | Non-toxic | Non-toxic | > 500
7 | N[C@@H](Cc1c[nH]c2ccccc12)C(=O)N[C@@H](Cc1c[nH]c2ccccc12)C(=O)N[C@@H](Cc1ccccc1)C(=O)OCc1ccccc1 (H-Trp-Trp-Phe-OBn) | 4.84 | 4.83 | 4.71 | 4.76 | 4.78 | 7.96 | 56.7 | 1.89 | 0.28 | 0.16 | 9.86 | Non-toxic | Non-toxic | Non-toxic | Non-toxic | Non-toxic | Non-toxic | Non-toxic | > 500
8 | N[C@@H](Cc1c[nH]c2ccccc12)C(=O)N[C@@H](Cc1c[nH]c2ccccc12)C(=O)N[C@@H](CCC(=O)O)C(=O)OCc1ccccc1 (H-Trp-Trp-Glu-OBn) | 4.87 | 4.96 | 4.68 | 4.86 | 4.68 | 7.92 | 55.3 | 1.86 | 0.27 | 0.17 | 9.94 | Non-toxic | Non-toxic | Non-toxic | Non-toxic | Non-toxic | Non-toxic | Non-toxic | > 500
9 | NC(=O)CC[C@H](NC(=O)[C@H](Cc1c[nH]c2ccccc12)NC(=O)[C@@H](N)Cc1c[nH]c2ccccc12)C(=O)OCc1ccccc1 (H-Trp-Trp-Gln-OBn) | 5.06 | 5.05 | 4.92 | 4.97 | 4.99 | 7.96 | 72 | 1.81 | 0.27 | 0.16 | 9.89 | Non-toxic | Non-toxic | Non-toxic | Non-toxic | Non-toxic | Non-toxic | Non-toxic | > 500
10 | N[C@@H](Cc1c[nH]c2ccccc12)C(=O)N[C@@H](Cc1c[nH]c2ccccc12)C(=O)N[C@@H](Cc1c[nH]c2ccccc12)C(=O)OCc1ccccc1 (H-Trp-Trp-Trp-OBn) | 3.94 | 3.90 | 3.80 | 4.01 | 3.81 | 7.75 | 19.1 | 1.78 | 0.29 | 0.16 | 8.71 |  |  |  |  |  |  |  | 
11 | CC(C)C[C@H](NC(=O)[C@H](Cc1c[nH]c2ccccc12)NC(=O)[C@@H](N)Cc1c[nH]c2ccccc12)C(=O)OCc1ccccc1 (H-Trp-Trp-Leu-OBn) | 3.93 | 3.93 | 3.91 | 3.92 | 3.91 | 7.45 | 3.29 | 1.7 | 0.26 | 0.16 | 8.4 |  |  |  |  |  |  |  | 
